ChEMBL document CHEMBL1127320, “Dual-action cephalosporins incorporating a 3'-tertiary-amine-linked quinolone” (J Med Chem, 1994)
Values after ≈ are worked out from the molar mass of the structure shown.

What was measured:
Escherichia coli [1] = assay: Minimum inhibitory concentration against E. coli UB1005 (DC0)
[2] = target: T1, Penicillin-binding protein 1A (Escherichia coli K-12) (UniProt P02918); assay: Affinity against penicillin binding protein 1a of Escherichia coli UB1005 (DC0) was evaluated.
T1 sequence (whole entry): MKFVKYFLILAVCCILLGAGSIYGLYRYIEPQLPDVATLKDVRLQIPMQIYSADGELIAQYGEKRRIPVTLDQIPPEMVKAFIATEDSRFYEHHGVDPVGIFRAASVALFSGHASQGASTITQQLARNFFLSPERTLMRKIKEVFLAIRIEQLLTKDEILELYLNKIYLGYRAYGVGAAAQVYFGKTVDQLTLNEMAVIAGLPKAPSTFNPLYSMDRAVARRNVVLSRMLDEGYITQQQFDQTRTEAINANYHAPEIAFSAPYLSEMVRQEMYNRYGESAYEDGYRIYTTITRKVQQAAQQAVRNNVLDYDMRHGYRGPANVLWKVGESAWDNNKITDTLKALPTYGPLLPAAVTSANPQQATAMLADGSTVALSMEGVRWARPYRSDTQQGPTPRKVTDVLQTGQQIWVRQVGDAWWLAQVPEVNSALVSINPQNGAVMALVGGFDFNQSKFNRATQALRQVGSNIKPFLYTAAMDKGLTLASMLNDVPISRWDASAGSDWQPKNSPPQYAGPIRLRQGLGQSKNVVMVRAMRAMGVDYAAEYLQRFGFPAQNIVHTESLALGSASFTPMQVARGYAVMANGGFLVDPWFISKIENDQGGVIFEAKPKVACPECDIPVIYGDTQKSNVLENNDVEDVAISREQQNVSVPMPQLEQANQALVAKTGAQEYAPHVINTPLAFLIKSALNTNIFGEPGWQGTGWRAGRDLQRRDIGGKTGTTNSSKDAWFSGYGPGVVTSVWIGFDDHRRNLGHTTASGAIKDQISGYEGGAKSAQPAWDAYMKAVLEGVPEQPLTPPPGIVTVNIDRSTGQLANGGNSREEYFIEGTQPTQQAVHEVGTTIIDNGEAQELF
Summary of the method: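 Solubilized membranes from sonicated E. coli UB1005 were used. Binding to penicillin-binding proteins was measured as inhibition of [14C]penicillin G binding.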

[3] = target: T2, Peptidoglycan D,D-transpeptidase MrdA (Escherichia coli K-12) (UniProt P0AD65); assay: Affinity for penicillin binding protein 2 of Escherichia coli UB1005 (DC0) was evaluated.; design: unit not given here
T2 sequence (whole entry): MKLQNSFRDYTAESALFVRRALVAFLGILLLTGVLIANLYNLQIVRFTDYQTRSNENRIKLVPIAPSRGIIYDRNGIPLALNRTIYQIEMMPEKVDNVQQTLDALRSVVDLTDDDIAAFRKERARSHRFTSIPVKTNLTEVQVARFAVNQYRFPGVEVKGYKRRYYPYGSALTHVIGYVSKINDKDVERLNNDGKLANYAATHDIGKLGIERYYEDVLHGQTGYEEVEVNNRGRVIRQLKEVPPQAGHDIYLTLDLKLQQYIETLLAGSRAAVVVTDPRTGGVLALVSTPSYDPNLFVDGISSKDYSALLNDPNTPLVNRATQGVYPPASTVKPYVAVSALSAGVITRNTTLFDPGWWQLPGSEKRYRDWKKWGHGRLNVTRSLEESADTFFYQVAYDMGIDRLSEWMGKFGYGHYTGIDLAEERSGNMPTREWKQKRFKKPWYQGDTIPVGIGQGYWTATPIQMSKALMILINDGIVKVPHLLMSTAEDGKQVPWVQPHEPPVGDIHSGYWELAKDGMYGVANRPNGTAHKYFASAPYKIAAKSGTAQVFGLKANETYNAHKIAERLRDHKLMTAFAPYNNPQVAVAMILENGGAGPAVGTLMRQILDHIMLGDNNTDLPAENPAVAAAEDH
Summary of the method: (§1)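 Solubilised membranes from sonicated E. coli UB1005 served as the binding-protein source. Binding was read as inhibition of [14C]penicillin G binding.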

[4] = target: T3, Penicillin-binding protein 1B (Escherichia coli K-12) (UniProt P02919); assay: Affinity for penicillin binding protein 1b of Escherichia coli UB1005 (DC0) was evaluated.; design: unit not given here
T3 sequence (whole entry): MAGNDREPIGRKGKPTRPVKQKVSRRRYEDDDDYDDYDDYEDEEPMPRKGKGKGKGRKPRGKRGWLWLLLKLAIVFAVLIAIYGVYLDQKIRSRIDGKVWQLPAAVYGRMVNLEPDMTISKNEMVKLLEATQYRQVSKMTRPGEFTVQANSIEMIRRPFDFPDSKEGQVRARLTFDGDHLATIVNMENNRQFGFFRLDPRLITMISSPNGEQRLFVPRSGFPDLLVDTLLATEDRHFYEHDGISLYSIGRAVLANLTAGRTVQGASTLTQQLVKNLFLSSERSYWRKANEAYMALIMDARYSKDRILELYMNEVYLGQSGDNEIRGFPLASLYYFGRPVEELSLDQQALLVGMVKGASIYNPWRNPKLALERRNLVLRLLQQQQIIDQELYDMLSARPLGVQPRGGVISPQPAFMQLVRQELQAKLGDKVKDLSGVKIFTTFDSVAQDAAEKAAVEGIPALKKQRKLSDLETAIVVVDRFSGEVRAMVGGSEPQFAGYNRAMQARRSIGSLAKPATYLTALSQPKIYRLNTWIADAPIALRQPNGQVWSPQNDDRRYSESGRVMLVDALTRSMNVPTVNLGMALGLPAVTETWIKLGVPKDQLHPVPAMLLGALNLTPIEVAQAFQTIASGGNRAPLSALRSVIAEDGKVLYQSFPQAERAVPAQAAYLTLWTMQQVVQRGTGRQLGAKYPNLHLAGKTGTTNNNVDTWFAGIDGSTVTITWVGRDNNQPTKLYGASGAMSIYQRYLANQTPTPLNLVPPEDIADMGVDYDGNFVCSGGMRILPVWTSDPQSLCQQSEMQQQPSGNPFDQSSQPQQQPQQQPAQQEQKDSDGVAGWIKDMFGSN
Summary of the method: as §1

Staphylococcus aureus [5] = assay: In vitro minimum inhibitory concentration was measured against Staphylococcus aureus 753 (Methicillin resistant) strain.; format: functional
Streptococcus pneumoniae = assay: In vitro minimum inhibitory concentration was measured against Streptococcus pneumoniae 6301 strain; format: functional
Summary of the method: (§2)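 Streptococci were tested on brain heart infusion agar plus 20 units/mL catalase, Proteus on Mueller-Hinton with 3% agar, and others on Mueller-Hinton agar. Inocula were 100-fold-diluted overnight cultures, about 3 × 10^4 CFU/spot, read after overnight incubation at 36 °C.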

Pseudomonas aeruginosa [6] = assay: In vitro minimum inhibitory concentration was measured against Pseudomonas aeruginosa 18S/H strain.; format: functional
Summary of the method: as §2

Escherichia coli [7] = assay: In vitro minimum inhibitory concentration was measured against Escherichia coli ATCC 25922 strain.; format: functional
Summary of the method: as §2

Klebsiella pneumoniae = assay: In vitro minimum inhibitory concentration was measured against Klebsiella pneumoniae A strain.; format: functional
Summary of the method: as §2

Micrococcus luteus = assay: In vitro minimum inhibitory concentration was measured against Micrococcus luteus ATCC 9341 strain.; format: functional
Summary of the method: as §2

Escherichia coli [8] = assay: In vitro minimum inhibitory concentration was measured against Escherichia coli 257 strain.; format: functional
Summary of the method: as §2

[9] = test system: Penicillin-binding protein 3 (Escherichia coli); assay: Affinity for penicillin binding protein 3 of Escherichia coli UB1005 (DC0) was evaluated.; design: unit not given here
Streptococcus pyogenes = assay: In vitro minimum inhibitory concentration was measured against Streptococcus pyogenes 4 strain.; format: functional
Summary of the method: as §2

Serratia marcescens = assay: In vitro minimum inhibitory concentration was measured against Serratia marcescens 1071(beta lactamase producer) strain.; format: functional
Summary of the method: as §2

Enterobacter cloacae [10] = assay: In vitro minimum inhibitory concentration was measured against Enterobacter cloacae p99 (beta lactamase producer) strain.; format: functional
Escherichia coli [11] = assay: In vitro minimum inhibitory concentration was measured against Escherichia coli TEM-1 (Beta lactamase producer) strain.; format: functional
Summary of the method: as §2

Enterococcus faecalis = assay: In vitro minimum inhibitory concentration was measured against Enterococcus faecalis ATCC 29212 strain.; format: functional
Summary of the method: as §2

Pseudomonas aeruginosa [12] = assay: In vitro minimum inhibitory concentration was measured against Pseudomonas aeruginosa 8780 strain.; format: functional
Summary of the method: as §2

Staphylococcus aureus [13] = assay: In vitro minimum inhibitory concentration was measured against Staphylococcus aureus smith strain.; format: functional
Proteus vulgaris = assay: In vitro minimum inhibitory concentration was measured against Proteus vulgaris 1028BC (beta lactamase producer) strain.; format: functional
Summary of the method: as §2

Enterobacter cloacae [14] = assay: In vitro minimum inhibitory concentration was measured against Enterobacter cloacae 5699 strain.; format: functional
Citrobacter freundii = assay: In vitro minimum inhibitory concentration was measured against Citrobacter freundii BS-16 (beta lactamase producer) strain.; format: functional
Summary of the method: as §2, with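 “MICs were determined by agar dilution with 2-fold dilutions giving final 128–0.0156 µg/mL, extended to 0.000977 µg/mL where needed. Streptococci” for “Streptococci”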

Escherichia coli [15] = assay: Minimum inhibitory concentration for DC2, a permeability mutant
Summary of the method: as §2, with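 “MICs were determined by agar dilution with 2-fold dilutions giving final 128–0.0156 µg/mL, extended to 0.000977 µg/mL where needed. Streptococci” for “Streptococci”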

Proteus mirabilis = assay: In vitro minimum inhibitory concentration was measured against Proteus mirabilis 90 strain.; format: functional
Summary of the method: as §2

[16] = target: T1, Penicillin-binding protein 1A (Escherichia coli K-12); assay: Affinity for penicillin binding protein 1a of Escherichia coli UB1005 (DC0) was evaluated.; design: unit not given here
Summary of the method: as §1

Staphylococcus aureus [17] = assay: In vitro minimum inhibitory concentration was measured against Staphylococcus aureus 67-0 (Methicillin resistant) strain.; format: functional
[18] = Half life was measured as degradation by HPLC analysis.; format: ADME

Compound | MIC (Escherichia coli [1]) | Binding affinity [2] | Binding affinity [3] | Binding affinity [4] | Binding affinity [9] | MIC (Enterobacter cloacae [10]) | MIC (Enterococcus faecalis) | MIC (Citrobacter freundii) | MIC (Escherichia coli [15]) | Binding affinity [16] | further results
CCN1CCN(C(=O)N[C@@H](C(=O)N[C@@H]2C(=O)N3C(C(=O)O)=C(CSc4nnnn4C)CS[C@H]23)c2ccc(O)cc2)C(=O)C1=O | 0.031 µg/mL (≈ 0.048 µM) | 10 | 2 | 10 |  |  |  |  |  |  | 
CO/N=C(\C(=O)N[C@@H]1C(=O)N2C(C(=O)O)=C(CN3CCNCC3)CS[C@H]12)c1csc(N)n1 |  |  | > 100 | 100 | 100 | 128 µg/mL (≈ 266 µM) | 4 µg/mL (≈ 8.31 µM) | 128 µg/mL (≈ 266 µM) | 0.25 µg/mL (≈ 0.519 µM) | > 100 | MIC (Staphylococcus aureus [5]): > 128 µg/mL; MIC (Streptococcus pneumoniae): 0.063 µg/mL (≈ 0.131 µM); MIC (Pseudomonas aeruginosa [6]): > 128 µg/mL; MIC (Escherichia coli [7]): 0.25 µg/mL (≈ 0.519 µM); MIC (Klebsiella pneumoniae): 0.125 µg/mL (≈ 0.26 µM); MIC (Micrococcus luteus): 0.25 µg/mL (≈ 0.519 µM); MIC (Escherichia coli [8]): 0.25 µg/mL (≈ 0.519 µM); MIC (Streptococcus pyogenes): 0.031 µg/mL (≈ 0.0644 µM); MIC (Serratia marcescens): 8 µg/mL (≈ 16.6 µM); MIC (Escherichia coli [11]): 0.5 µg/mL (≈ 1.04 µM); MIC (Pseudomonas aeruginosa [12]): 64 µg/mL (≈ 133 µM); MIC (Staphylococcus aureus [13]): 4 µg/mL (≈ 8.31 µM); MIC (Proteus vulgaris): > 128 µg/mL; MIC (Enterobacter cloacae [14]): 0.5 µg/mL (≈ 1.04 µM); MIC (Proteus mirabilis): 0.5 µg/mL (≈ 1.04 µM); MIC (Staphylococcus aureus [17]): > 128 µg/mL
CC(C)(O/N=C(\C(=O)N[C@@H]1C(=O)N2C(C(=O)[O-])=C(C[n+]3ccccc3)CS[C@H]12)c1csc(N)n1)C(=O)O | 0.125 µg/mL (≈ 0.229 µM) | 10 | > 100 | 10 |  |  |  |  |  |  | 
O=C(O)C1=C(CN2CCN(c3cc4c(cc3F)c(=O)c(C(=O)O)cn4C3CC3)CC2)CS[C@@H]2[C@H](NC(=O)C(C(=O)O)c3ccccc3)C(=O)N12 (some centres not stated) | 4 µg/mL (≈ 5.67 µM) |  | > 100 | > 100 | 100 | 0.063 µg/mL (≈ 0.0893 µM) | 32 µg/mL (≈ 45.3 µM) | 0.063 µg/mL (≈ 0.0893 µM) | 2 µg/mL (≈ 2.83 µM) | > 100 | half-life [18]: 9.5 days
